For 11 compounds, LD50, Activity and Ratio results are on record in ChEMBL document CHEMBL3272084, “Adamantane and protoadamantanealkanamines as potential anti-Parkinson agents” (J Med Chem, 1976).

Activity calls are given as the source filed them. No cut-off for these calls is given here.

Series [1] is described as follows: Acute toxicity in po dosed albino CFW mouse assessed as mortality measured over 48 hrs. It counts as organism-based. The settings on record: albino CFW, in vivo.
The nature of series [2]: Acute toxicity in ip dosed albino CFW mouse assessed as mortality measured over 48 hrs. The series is classed as organism-based. The following applies: albino CFW, in vivo.
Series [3] relates to Mus musculus. Put plainly: Antidepressant activity in CFW mouse assessed as reversal of reserpine-induced hypothermia by measuring temperature index at 0.16 mmol/kg, sc measured every 30 mins up to 1.5 hrs. It counts as functional.
For series [4], the system named is Mus musculus. Put plainly: Antiparkinsonian activity in CFW mouse assessed as reversal of reserpine-induced catalepsy at 0.16 mmol/kg, sc measured every 30 mins up to 1.5 hrs. The series is classed as functional, organism-based.
Series [5] concerns Mus musculus. Nature of the series: Antidepressant activity in CFW mouse assessed as reversal of reserpine-induced hypothermia by measuring temperature index at 0.13 mmol/kg, sc measured every 30 mins up to 1.5 hrs. It counts as functional, organism-based.
Series [6] deals with Mus musculus. Nature of the series: Antiparkinsonian activity in CFW mouse assessed as reversal of reserpine-induced catalepsy at 0.13 mmol/kg, sc measured every 30 mins up to 1.5 hrs. It counts as functional, organism-based.
Series [7] relates to Rattus norvegicus. Put plainly: Antiparkinsonian activity in Wistar rat assessed as reversal of reserpine-induced catalepsy at 0.13 mmol/kg, po measured every 30 mins up to 1.5 hrs. The series is classed as functional, organism-based.
Series [8] concerns Rattus norvegicus. Put plainly: Antiparkinsonian activity in Wistar rat assessed as reversal of reserpine-induced catalepsy at 0.08 mmol/kg, po measured every 30 mins up to 1.5 hrs. The series is classed as functional, organism-based.
Series [9] relates to Mus musculus. Put plainly: Antidepressant activity in CFW mouse assessed as reversal of reserpine-induced hypothermia by measuring temperature index at 0.11 mmol/kg, sc measured every 30 mins up to 1.5 hrs. It counts as functional, organism-based.
Series [10] deals with Mus musculus. Nature of the series: Antiparkinsonian activity in CFW mouse assessed as reversal of reserpine-induced catalepsy at 0.11 mmol/kg, sc measured every 30 mins up to 1.5 hrs. It counts as functional, organism-based.
Series [11] deals with Mus musculus. Put plainly: Antidepressant activity in CFW mouse assessed as reversal of reserpine-induced hypothermia by measuring temperature index at 0.07 mmol/kg, sc measured every 30 mins up to 1.5 hrs. It counts as functional.
The subject of series [12] is Mus musculus. Nature of the series: Antiparkinsonian activity in CFW mouse assessed as reversal of reserpine-induced catalepsy at 0.15 mmol/kg, sc measured every 30 mins up to 1.5 hrs. It counts as functional, organism-based.
Series [13] deals with Mus musculus. Nature of the series: Antidepressant activity in CFW mouse assessed as reversal of reserpine-induced hypothermia by measuring temperature index at 0.15 mmol/kg, sc measured every 30 mins up to 1.5 hrs. It counts as functional.
For series [14], the system named is Mus musculus. Put plainly: Antidepressant activity in CFW mouse assessed as reversal of reserpine-induced hypothermia by measuring temperature index at 0.02 mmol/kg, sc measured every 30 mins up to 1.5 hrs. The series is classed as functional, organism-based.
Series [15] concerns Mus musculus. Nature of the series: Antiparkinsonian activity in CFW mouse assessed as reversal of reserpine-induced catalepsy at 0.02 mmol/kg, sc measured every 30 mins up to 1.5 hrs. The series is classed as functional, organism-based.
Series [16] relates to Rattus norvegicus. Nature of the series: Antiparkinsonian activity in Wistar rat assessed as reversal of reserpine-induced catalepsy at 0.16 mmol/kg, po measured every 30 mins up to 1.5 hrs. The series is classed as functional, organism-based.
Series [17] concerns Rattus norvegicus. Put plainly: Potency index, ratio of compound to amantadine for antiparkinsonian activity in po dosed Wistar rat assessed as reversal of reserpine-induced catalepsy. It counts as functional.
The test system of series [18] is Mus musculus. Nature of the series: Antidepressant activity in CFW mouse assessed as reversal of reserpine-induced hypothermia by measuring temperature index at 0.09 mmol/kg, sc measured every 30 mins up to 1.5 hrs. It counts as functional. A digest of the protocol: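 Groups of five CFW mice received reserpine 4 mg/kg sc. After 2.5 h, rectal temperature was taken. The temperature index (TI) is the sum of the group's mean changes from its mean initial temperature at 30, 60 and 90 min. Scoring: 0 = no effect, 1 = TI 5–10, 2 = TI >10. A run was repeated if the reserpine control TI fell outside −5 to −15.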

Series [19] has as its system Mus musculus. Put plainly: Antidepressant activity in CFW mouse assessed as reversal of reserpine-induced hypothermia by measuring temperature index at 0.04 mmol/kg, sc measured every 30 mins up to 1.5 hrs. It counts as functional.
Series [20] concerns Rattus norvegicus. Put plainly: Antiparkinsonian activity in Wistar rat assessed as reversal of reserpine-induced catalepsy at 0.15 mmol/kg, po measured every 30 mins up to 1.5 hrs. The series is classed as functional, organism-based.
The test system of series [21] is Mus musculus. Put plainly: Antiparkinsonian activity in CFW mouse assessed as reversal of reserpine-induced catalepsy at 0.07 mmol/kg, sc measured every 30 mins up to 1.5 hrs. The series is classed as functional, organism-based. Put shortly:
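Groups of five CFW mice were given reserpine 4 mg/kg sc, and catalepsy was assessed 2.5 h later. Reversal was scored 0–5: 0 no effect, 1 marginal, 2 significant, 3 marked, 4 approaching complete, 5 complete reversal.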

Series [22] relates to Rattus norvegicus. Put plainly: Antiparkinsonian activity in Wistar rat assessed as reversal of reserpine-induced catalepsy at 0.14 mmol/kg, po measured every 30 mins up to 1.5 hrs. The series is classed as functional, organism-based.
In series [23] the test system is Mus musculus. Put plainly: Antidepressant activity in CFW mouse assessed as reversal of reserpine-induced hypothermia by measuring temperature index at 0.05 mmol/kg, sc measured every 30 mins up to 1.5 hrs. It counts as functional, organism-based.
In series [24] the test system is Mus musculus. Nature of the series: Antiparkinsonian activity in CFW mouse assessed as reversal of reserpine-induced catalepsy at 0.05 mmol/kg, sc measured every 30 mins up to 1.5 hrs. It counts as functional, organism-based.

One may read the LD50 as the dose at which mortality reaches 50%. Turning to `Cl.NC1CC2CC3CC(C2)C1C3` (configuration not stated), the median lethal dose (LD50) at 48 h in [1] is 3200 µmol/kg; in series [2], 800 µmol/kg. Further, the result with Mus musculus [3] and in the series on Mus musculus [4] was inactive.

As to `CN(C)CC12CC3CC(CC(C3)C1Br)C2.Cl` (configuration not stated), the LD50 at 48 h in series [1] was found to be 1300 µmol/kg; in series [2], 500 µmol/kg. The outcome in the series on Mus musculus [5] and with Mus musculus [6] was inactive. For the same compound, the result in the series with Rattus norvegicus [7] was Active.

For `Br.CN1CCN(CC23CC4CC(CC(C4)C2Br)C3)CC1` (configuration not stated), the LD50 at 48 h in series [1] is 1200 µmol/kg; in series [2], 600 µmol/kg. In addition, the outcome in the series on Mus musculus [5], with Mus musculus [6] and in the series on Rattus norvegicus [8] was inactive.

With `Cl.OCCNC1CC2CC3CC(C2)C1C3` (configuration not stated), the values for the median lethal dose (LD50) at 48 h in series [1] and in series [2] were 2600 µmol/kg and 600 µmol/kg, respectively. Besides, the outcome in the series with Mus musculus [9] and in the series on Mus musculus [10] was inactive.

Turning to `CN1CCN(CC2(O)CC3CC4CC(C3)C2C4)CC1.Cl` (configuration not stated), the LD50 at 48 h in series [1] is 2400 µmol/kg; in [2] it was 900 µmol/kg. Further, in the series on Mus musculus [11], the Activity is reported as 5. In addition, in the series with Mus musculus [12], the outcome was inactive.

With `CN1CCN(CC23CC4CC(CC(C4)C2O)C3)CC1.Cl` (configuration not stated), the LD50 at 48 h in series [1] amounted to 1200 µmol/kg; in series [2], 900 µmol/kg. For the same compound, the Activity in the series with Mus musculus [13] is given as 5. The result in the series on Mus musculus [12] was inactive.

`CNCC12CC3CC(CC(C3)C1Cl)C2.Cl` (configuration not stated): the LD50 at 48 h in [1] came out at 1200 µmol/kg; in [2] it was 600 µmol/kg. Further, the outcome in the series on Mus musculus [14] and in the series on Mus musculus [15] was inactive. Further, the outcome in the series on Rattus norvegicus [16] was Active. Besides, the Ratio in the series with Rattus norvegicus [17] was determined as 2.

As for `Cl.c1ccc(CCNC2CC3CC4CC(C3)C2C4)cc1` (stereo in doubt; 12), the median lethal dose (LD50) at 48 h in series [1] came out at 1000 µmol/kg; in [2], 300 µmol/kg. In addition, the Activity in the series with Mus musculus [18] is listed as 5.

On to `CNCCC12CC3CC(CC(C3)C1Cl)C2.Cl` (configuration not stated), for which the LD50 at 48 h in [1] came out at 1500 µmol/kg; in series [2], 600 µmol/kg. Besides, the Activity with Mus musculus [19] is recorded as more than 10. Moreover, the result in the series on Mus musculus [12] and with Rattus norvegicus [20] was Active.

For the compound `CNCC12CC3CC(CC(C3)C1c1ccccc1)C2.Cl` (configuration not stated), in the series with Mus musculus [11], the Activity came out at 5. The outcome with Mus musculus [21] and with Rattus norvegicus [22] was inactive.

For `O=C(O)/C=C\C(=O)O.c1ccc(CNCC2CC3CC4CC(C3)C2C4)cc1` (configuration not stated), the LD50 at 48 h in series [1] worked out at 500 µmol/kg; in series [2], 200 µmol/kg. The outcome in the series on Mus musculus [23] and in the series on Mus musculus [24] was inactive.
